From ChEMBL document CHEMBL1137254, “Structurally simple, potent, Plasmodium selective farnesyltransferase inhibitors that arrest the growth of malaria parasites” (J Med Chem, 2006) come the findings set out here.

A value given as a limit tells only on which side of the number the result lay.

Broadly, the inhibition is the relative decrease from the control value, in per cent. Usually IC50 stands for the concentration that gives 50% inhibition. A word on the Tmax: it is the time at which the peak concentration occurs.

Data set [1] has as its target T1, Protein farnesyltransferase (PFT) (Plasmodium falciparum) (UniProt Q5EI73+Q5EI74). In words: Inhibition of Plasmodium falciparum PFT at 50 nM.
Data set [2] has as its target T1, Protein farnesyltransferase (PFT) (Plasmodium falciparum). The data set is described as follows: Inhibition of Plasmodium falciparum PFT at 5 nM.
Data set [3] has as its target T2, Protein farnesyltransferase (PFT) (Plasmodium falciparum, UniProt Q5EI73+Q5EI74).
T2 sequence (Q5EI73 whole entry): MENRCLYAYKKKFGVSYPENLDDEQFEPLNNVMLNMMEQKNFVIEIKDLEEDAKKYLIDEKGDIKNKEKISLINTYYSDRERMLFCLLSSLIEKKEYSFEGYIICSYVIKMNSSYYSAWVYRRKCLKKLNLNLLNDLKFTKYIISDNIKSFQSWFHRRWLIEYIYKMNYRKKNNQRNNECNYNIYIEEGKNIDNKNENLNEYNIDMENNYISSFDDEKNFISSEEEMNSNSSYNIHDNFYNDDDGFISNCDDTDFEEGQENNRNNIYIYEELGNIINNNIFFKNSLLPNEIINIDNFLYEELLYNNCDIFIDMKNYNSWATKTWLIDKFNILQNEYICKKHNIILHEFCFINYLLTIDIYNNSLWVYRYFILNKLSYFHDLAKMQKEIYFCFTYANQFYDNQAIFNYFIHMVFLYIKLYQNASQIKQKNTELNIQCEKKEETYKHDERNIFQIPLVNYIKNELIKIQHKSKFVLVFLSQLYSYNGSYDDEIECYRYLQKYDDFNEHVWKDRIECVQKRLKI
T2 sequence (Q5EI74 whole entry): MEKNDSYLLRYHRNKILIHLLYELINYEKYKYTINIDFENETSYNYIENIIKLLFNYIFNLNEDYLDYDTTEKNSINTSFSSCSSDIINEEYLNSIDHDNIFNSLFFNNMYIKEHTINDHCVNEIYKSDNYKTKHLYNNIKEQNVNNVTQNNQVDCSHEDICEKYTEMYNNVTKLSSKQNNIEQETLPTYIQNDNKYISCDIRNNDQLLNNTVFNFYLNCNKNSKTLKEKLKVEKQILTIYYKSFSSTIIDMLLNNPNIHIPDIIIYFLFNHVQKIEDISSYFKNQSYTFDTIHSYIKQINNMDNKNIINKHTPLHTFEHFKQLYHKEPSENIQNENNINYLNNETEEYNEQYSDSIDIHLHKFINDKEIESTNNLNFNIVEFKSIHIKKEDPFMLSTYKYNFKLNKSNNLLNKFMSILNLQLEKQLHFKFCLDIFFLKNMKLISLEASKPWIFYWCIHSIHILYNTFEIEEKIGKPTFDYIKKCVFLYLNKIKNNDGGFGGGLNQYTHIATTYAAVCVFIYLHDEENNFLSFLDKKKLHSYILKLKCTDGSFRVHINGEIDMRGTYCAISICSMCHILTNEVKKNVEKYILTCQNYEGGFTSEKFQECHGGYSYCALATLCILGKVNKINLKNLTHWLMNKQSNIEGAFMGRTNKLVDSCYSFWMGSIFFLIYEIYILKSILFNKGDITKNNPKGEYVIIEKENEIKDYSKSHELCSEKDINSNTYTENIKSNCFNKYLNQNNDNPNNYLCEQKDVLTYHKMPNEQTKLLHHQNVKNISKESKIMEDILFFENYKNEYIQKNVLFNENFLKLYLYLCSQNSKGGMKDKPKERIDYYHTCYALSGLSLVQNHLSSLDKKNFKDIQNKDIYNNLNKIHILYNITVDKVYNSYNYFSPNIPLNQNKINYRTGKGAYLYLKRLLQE
In words: Inhibition of Plasmodium falciparum PFT. The class given is protein-complex assay.

Data set [4] relates to Plasmodium falciparum. In words: Inhibition of Plasmodium falciparum K1 growth as reduced [3H]hypoxanthine incorporation. The class given is functional. The following applies: K1, 72 h, read-out: ED50 (the source's name). The essentials:
(§1)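 Inhibitor in DMSO was added to P. falciparum culture (0.5% parasitemia, 0.5% hematocrit) in RPMI-1640 with 20% human A+ plasma. Cultures were held 48 h at 37 °C under 5% CO2/5% O2/90% N2, then pulsed with [8-3H]hypoxanthine (0.3 μCi) for 24 h more. Cells were harvested and counted by β-scintillation. Background from uninfected RBCs was subtracted, with DMSO set as 100%. ED50 was obtained by linear regression.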

Data set [5] deals with Plasmodium falciparum. In words: Inhibition of Plasmodium falciparum 3D7 growth as reduced [3H]hypoxanthine incorporation. The data set is classed as functional. The conditions noted are these: 3D7, 72 h, read-out: ED50 (the source's name). A digest of the protocol: as §1
Data set [6] is described as follows: Tmax in mouse at 50 mg/kg, po. More on the design: dose 50 mg/kg, route oral. The class given is ADME, organism-based. The following applies: in vivo. A digest of the protocol: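 Oral gavage at 50 mg/kg in 90% saline, 3% ethanol, 7% Tween; inhibitor concentration in plasma followed over 5 h. Values are averages of three animals per species (mice or rats). Reported parameters are AUC, Cmax, Tmax and elimination t1/2.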

The target of data set [7] is T1, Protein farnesyltransferase (PFT) (Plasmodium falciparum). The data set is described as follows: Selectivity for inhibition of Plasmodium falciparum PFT over rat PFT. The class given is protein-complex assay.

As to `C=C(Br)CN(CCN(Cc1cncn1C)c1ccc(C#N)cc1)S(=O)(=O)c1cn(C)cn1`, the figures for the inhibition in data set [1] and in data set [2] were 80% and 25%, respectively.
`Cn1cnc(S(=O)(=O)N(CCN(Cc2cncn2C)c2ccc(C#N)cc2)CC(=O)NC(C)(C)C)c1`: the inhibition in data set [1] is 6%; in data set [2] it was 4%. Moreover, the IC50 in data set [3] is > 1000 nM.
As to `Cc1ccccc1CN(CCN(Cc1cncn1C)c1ccc(-c2ccccc2)cc1)S(=O)(=O)c1cn(C)cn1`, the EC50 with Plasmodium falciparum [4] is 2600 nM. In addition, the figures for the inhibition in data set [1] and in data set [2] were 85% and 49%, respectively. For the same compound, in data set [3], it took 8 nM to reach half-maximal inhibition (IC50).
Regarding `Cn1cncc1CN(CCN(Cc1ccccc1)S(=O)(=O)c1cccc2cccnc12)c1ccc(C#N)cc1`, the inhibition in data set [1] worked out at 35%; in data set [2] it was 14%.
For `Cn1cnc(S(=O)(=O)N(CCN(Cc2cncn2C)c2ccc(C#N)cc2)CC2CCN(c3ncccn3)CC2)c1` the same measures were 96% and 74%.
`C=C(C)CN(CCN(Cc1cncn1C)c1ccc(C#N)cc1)S(=O)(=O)c1cn(C)cn1`: the inhibition in data set [1] amounted to 77%; in data set [2], 6%.
As for `Cn1cnc(S(=O)(=O)N(CCN(Cc2cncn2C)c2ccc(C#N)cc2)Cc2cccc(-c3ccccc3)c2)c1`, the inhibition in data set [1] came out at 93%; in data set [2] it was 56%.
`O=S(=O)(c1cccs1)N(CCN(Cc1c[nH]cn1)c1ccccc1)Cc1ccccc1` gave an inhibition in data set [1] of 5%.
With `Cn1cnc(S(=O)(=O)N(CCN(Cc2cncn2C)c2ccc(C#N)cc2)Cc2cccc(-n3cccc3)c2)c1`, the EC50 with Plasmodium falciparum [5] worked out at 2500 nM; in the data set with Plasmodium falciparum [4], 4000 nM. The inhibition amounted to 74% in data set [1] and 37% in data set [2].
Consider `C=CCN(CCN(Cc1cncn1C)c1ccc(C#N)cc1)S(=O)(=O)c1cn(C)cn1`, for which the values for the inhibition in data set [1] and in data set [2] were 42% and 1%, respectively.
For `CC(C)C(=O)N(CCN(Cc1cncn1C)c1ccc(C#N)cc1)Cc1ccccc1` the same measures were 61% and 0%.
The corresponding values for `Cn1cncc1CN(CCN(Cc1ccccc1)S(=O)(=O)c1cccs1)c1ccc(C#N)cc1` are 74% and 17%.
In data set [1], `O=S(=O)(c1ccccc1)N(CCN(Cc1c[nH]cn1)c1ccccc1)Cc1ccccc1` registered an inhibition of 7%.
On the same count and under the same terms, for `Cn1cnc(S(=O)(=O)N(CCN(Cc2c[nH]cn2)c2ccccc2)Cc2ccccc2)c1` the value was 32%.
In the case of `Cn1cncc1CN(CCN(Cc1ccccc1)S(=O)(=O)c1ccccn1)c1ccc(C#N)cc1`, in data set [6], the Tmax was 30 min. Besides, the figures for the inhibition in data set [1] and in data set [2] were 95% and 64%, respectively.
For the compound `O=S(=O)(c1ccc2ccccc2c1)N(CCN(Cc1c[nH]cn1)c1ccccc1)Cc1ccccc1`, the inhibition in data set [1] was 0%.
`Cn1cncc1CN(CCN(Cc1ccccc1)S(=O)(=O)c1ccccc1)c1ccc(C#N)cc1`: the inhibition in data set [1] was found to be 69%; in data set [2], 18%. Moreover, the IC50 in data set [3] came out at 8.9 nM. The Selectivity ratio in data set [7] amounted to 1.5.
In data set [1], `CN(C)c1cccc2c(S(=O)(=O)N(CCN(Cc3c[nH]cn3)c3ccccc3)Cc3ccccc3)cccc12` showed an inhibition of 0%.
With `Cn1cnc(S(=O)(=O)N(CCN(Cc2cncn2C)c2ccc(C#N)cc2)Cc2ccncc2)c1`, the inhibition in data set [1] came to 62%; in data set [2], 22%.
As to `CC(=O)N(CCN(Cc1cncn1C)c1ccc(C#N)cc1)Cc1ccccc1`, the inhibition in data set [1] came to 56%; in data set [2] it was 0%.
As for `Cc1ccc(CN(CCN(Cc2cncn2C)c2ccc(C#N)cc2)S(=O)(=O)c2cn(C)cn2)cc1`, the inhibition in data set [1] came to 54%; in data set [2], 45%.
Regarding `Cn1cnc(S(=O)(=O)N(CCN(Cc2cncn2C)c2ccc(C#N)cc2)Cc2ccc(C#N)cc2)c1`, the inhibition in data set [1] stood at 48%; in data set [2] it was 24%. In addition, the IC50 in data set [3] worked out at 95 nM. Further, in data set [7], the Selectivity ratio is 3.7.
Regarding `Cn1cnc(S(=O)(=O)N(CCN(Cc2cncn2C)c2ccc(Br)cc2)Cc2ccccc2)c1`, the inhibition in data set [1] was 95%; in data set [2] it was 70%. For the same compound, the IC50 in data set [3] stood at 2 nM.
For the compound `Cn1cnc(S(=O)(=O)N(CCN(Cc2cncn2C)c2ccc(C#N)cc2)Cc2ccccn2)c1`, the inhibition was found to be 93% in data set [1] and 64% in data set [2]. The same compound displayed a concentration for half-maximal inhibition (IC50) in data set [3] of 2.1 nM.
Regarding `Cn1cnc(S(=O)(=O)N(CCN(Cc2cncn2C)c2ccc(C#N)cc2)Cc2ccc(-n3cccc3)cc2)c1`, the figures for the inhibition in data set [1] and in data set [2] were 85% and 39%, respectively.
Compound `Cn1cnc(S(=O)(=O)N(CCN(Cc2cncn2C)c2ccc(Br)cc2)Cc2ccccn2)c1` displayed an IC50 in data set [3] of 1.9 nM. In addition, the Selectivity ratio in data set [7] stood at 44.
As for `Cn1cnc(S(=O)(=O)N(CCN(Cc2cncn2C)c2ccc(C#N)cc2)CC2CCOCC2)c1`, the values for the inhibition in data set [1] and in data set [2] were 84% and 28%, respectively.
Take `Cc1cccc(CN(CCN(Cc2cncn2C)c2ccc(C#N)cc2)S(=O)(=O)c2cn(C)cn2)c1`: the EC50 in the data set on Plasmodium falciparum [5] was found to be 300 nM; in the data set with Plasmodium falciparum [4], 1000 nM. Besides, the inhibition was 94% in data set [1] and 61% in data set [2].
Consider `O=S(=O)(c1cccc2cccnc12)N(CCN(Cc1c[nH]cn1)c1ccccc1)Cc1ccccc1`, for which the inhibition in data set [1] was 0%.
For `Cn1cnc(S(=O)(=O)N(CCN(Cc2cncn2C)c2ccc(C#N)cc2)Cc2cccnc2)c1`, the inhibition in data set [1] came to 74%; in data set [2] it was 18%.
For `Cn1cnc(S(=O)(=O)N(CCN(Cc2cncn2C)c2ccc(C#N)cc2)CC2CCNCC2)c1` the same measures were 5% and 5%.
As for `Cn1cnc(S(=O)(=O)N(CCN(Cc2c[nH]cn2)c2ccc(Br)cc2)Cc2ccccc2)c1`, the inhibition in data set [1] is 80%.
In the case of `Cn1cnc(S(=O)(=O)N(CCN(Cc2cncn2C)c2ccc(C#N)cc2)Cc2cccc(C#N)c2)c1`, the results for the EC50 with Plasmodium falciparum [5] and with Plasmodium falciparum [4] were 350 nM and 1800 nM, respectively. Besides, the inhibition in data set [1] stood at 89%; in data set [2] it was 45%.
Turning to `CN(C)c1cccc2c(S(=O)(=O)N(CCN(Cc3cncn3C)c3ccc(C#N)cc3)Cc3ccccc3)cccc12`, the inhibition in data set [1] amounted to 29%; in data set [2] it was 6%. Moreover, in data set [3], the IC50 is 55 nM. The Selectivity ratio in data set [7] was found to be 3.3.
With `CC(C)C(=O)N1CCC(CN(CCN(Cc2cncn2C)c2ccc(C#N)cc2)S(=O)(=O)c2cn(C)cn2)CC1`, the figures for the inhibition in data set [1] and in data set [2] were 92% and 57%, respectively.
As for `Cn1cnc(S(=O)(=O)N(CCN(Cc2cncn2C)c2ccc(C#N)cc2)CCn2cccc2)c1`, the inhibition stood at 56% in data set [1] and 11% in data set [2].
For `CC(=O)N1CCC(CN(CCN(Cc2cncn2C)c2ccc(C#N)cc2)S(=O)(=O)c2cn(C)cn2)CC1` the same measures were 44% and 8%.
For `Cn1cnc(S(=O)(=O)N(CCN(Cc2cncn2C)c2ccc(C#N)cc2)CC2CCN(C(=O)OC(C)(C)C)CC2)c1` the same measures were 96% and 81%.
